The values below come from ChEMBL document CHEMBL1122685, “Identification of an acridine photoaffinity probe for trypanocidal action” (1984).

Holding throughout (assay type): functional
Assay [1] concerns Trypanosoma brucei. Description: Trypanocidal activity against Trypanosoma brucei, exposure of parasites to compound prior to injection into mice at 10 e-4 M concentration in dark conditions. In outline:
(§1)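 T. brucei EATRO 110 was separated from blood on DEAE-cellulose and washed in Tris-saline-glucose (TSG). Parasites at 5×10^6/mL in TSG were gently rotated 10 min with drug at the final concentration, kept dark under a red safelight until injection. Swiss mice, five per group, received 5×10^5 parasites ip in 0.1 mL. Read-out was mean days survival ±SD over 30 days, against untreated-parasite controls.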

Assay [2] concerns Trypanosoma brucei. Nature of the assay: Trypanocidal activity against Trypanosoma brucei, exposure of parasites to compound prior to injection into mice at 10 e-4 M concentration in presence of light. More on the design: unit: days. In short, it runs like this:
(§2)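 DEAE-purified T. brucei EATRO 110 at 5×10^6/mL in TSG was mixed with drug at the final concentration by gentle rotation for 10 min. Samples were light-activated for 10 min under a 30W fluorescent lamp 4 cm above. 5×10^5 treated parasites in 0.1 mL were injected ip into Swiss mice, five per group. Survival was scored daily for 30 days and reported as mean days ±SD, with untreated controls.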

Assay [3] deals with Trypanosoma brucei. Description: Compound is evaluated for trypanocidal activity against Trypanosoma brucei, by exposing the parasites directly to compound prior to injection to mice at 10 e-5 M concentration (pre) in dark conditions. In outline:
(§3)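 Drug was preirradiated 1 h with visible light, then added at the final concentration to T. brucei EATRO 110 (5×10^6/mL in TSG) and rotated 10 min. The parasites were then kept dark with a red safelight. Swiss mice, five per group, were injected ip with 0.1 mL holding 5×10^5 parasites. Mean days survival ±SD was scored over 30 days against untreated-parasite controls.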

The subject of assay [4] is Trypanosoma brucei. Nature of the assay: Compound is evaluated for trypanocidal activity against Trypanosoma brucei, by exposing the parasites directly to compound prior to injection to mice at 10 e-5 M concentration (pre) in presence of light. In outline: (§4)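 Compound was irradiated 1 h before contact with T. brucei EATRO 110 (5×10^6/mL in TSG, final drug concentration). After 10 min gentle rotation, the mixture was irradiated again for 10 min under a 30W fluorescent lamp at 4 cm. 5×10^5 parasites in 0.1 mL were given ip to five Swiss mice per group. Read-out was mean days survival ±SD over 30 days, with untreated controls.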

The test system of assay [5] is Trypanosoma brucei. Description: Trypanocidal activity against Trypanosoma brucei, exposure of parasites to compound prior to injection into mice at 10 e-5 M concentration in dark conditions. In short, it runs like this:
as §1

For assay [6], the system named is Trypanosoma brucei. Description: Trypanocidal activity against Trypanosoma brucei, exposure of parasites to compound prior to injection into mice at 10 e-5 M concentration in presence of light. More on the design: unit: days. In short, it runs like this: as §2
Assay [7] concerns Trypanosoma brucei. Description: Compound is evaluated for trypanocidal activity against Trypanosoma brucei, by exposing the parasites directly to compound prior to injection to mice at 10 e-6 M concentration (pre) in presence of light. In outline: as §4
In assay [8] the test system is Trypanosoma brucei. Description: Trypanocidal activity against Trypanosoma brucei, exposure of parasites to compound prior to injection into mice at 10 e-6 M concentration in dark conditions. In outline:
as §1

The test system of assay [9] is Trypanosoma brucei. Description: Trypanocidal activity against Trypanosoma brucei, exposur of parasites to compound prior to injection into mice at 10 e-6 M concentration in presence of light. Details: unit: days. In outline: as §2
The test system of assay [10] is Trypanosoma brucei. Description: Compound is evaluated for trypanocidal activity against Trypanosoma brucei, by exposing the parasites directly to compound prior to injection to mice at 10 e-7 M concentration in dark conditions. Details: unit: days. In short, it runs like this: as §1
In assay [11] the test system is Trypanosoma brucei. Description: Compound is evaluated for trypanocidal activity against Trypanosoma brucei, by exposing the parasites directly to compound prior to injection to mice at 10 e-7 M concentration in presence of light. Details: unit: days. In short, it runs like this:
as §2

The subject of assay [12] is Trypanosoma brucei. Nature of the assay: Compound is evaluated for trypanocidal activity against Trypanosoma brucei, by exposing the parasites directly to compound prior to injection to mice at 10 e-7 M concentration in dark. In outline:
as §1

In assay [13] the test system is Trypanosoma brucei. Nature of the assay: Compound is evaluated for trypanocidal activity against Trypanosoma brucei, by exposing the parasites directly to compound prior to injection to mice at 10 e-6 M concentration (pre) in dark conditions. In short, it runs like this:
as §3

For assay [14], the system named is Trypanosoma brucei. Description: Compound is evaluated for trypanocidal activity against Trypanosoma brucei, by exposing the parasites directly to compound prior to injection to mice at 10 E-6 M concentration in dark conditions. In short, it runs like this:
as §1

The test system of assay [15] is Trypanosoma brucei. Description: Compound is evaluated for trypanocidal activity against Trypanosoma brucei, by exposing the parasites directly to compound prior to injection to mice at 10 E-6 M concentration in presence of light. In short, it runs like this:
as §2

Assay [16] deals with Trypanosoma brucei. Description: Compound is evaluated for trypanocidal activity against Trypanosoma brucei, by exposing the parasites directly to compound prior to injection to mice at 10 E-4 M concentration in dark conditions. In outline:
as §1

Assay [17] deals with Trypanosoma brucei. Description: Compound is evaluated for trypanocidal activity against Trypanosoma brucei, by exposing the parasites directly to compound prior to injection to mice at 10 E-4 M concentration in presence of light. In outline:
as §2

Assay [18] relates to Trypanosoma brucei. Description: Compound is evaluated for trypanocidal activity against Trypanosoma brucei, by exposing the parasites directly to compound prior to injection to mice at 10 E-5 M concentration in dark conditions. In outline: as §1
Assay [19] relates to Trypanosoma brucei. Description: Compound is evaluated for trypanocidal activity against Trypanosoma brucei, by exposing the parasites directly to compound prior to injection to mice at 10 E-5 M concentration in presence of light. In outline:
as §2

The subject of assay [20] is Trypanosoma brucei. Nature of the assay: Compound is evaluated for trypanocidal activity against Trypanosoma brucei, by exposing the parasites directly to compound prior to injection to mice at 10 E-5 M concentration (pre) in dark conditions. In short, it runs like this: as §3
Assay [21] has as its system Trypanosoma brucei. Description: Compound is evaluated for trypanocidal activity against Trypanosoma brucei, by exposing the parasites directly to compound prior to injection to mice at 10 E-5 M concentration (pre) in presence of light. In outline: as §4
The test system of assay [22] is Trypanosoma brucei. Nature of the assay: Compound is evaluated for trypanocidal activity against Trypanosoma brucei, by exposing the parasites directly to compound prior to injection to mice at 10 e-5 M concentration in presence of light. In short, it runs like this:
as §2

Assay [23] deals with Trypanosoma brucei. Nature of the assay: Compound is evaluated for trypanocidal activity against Trypanosoma brucei, by exposing the parasites directly to compound prior to injection to mice at 10 E-5 M concentration in presence of lightin. In short, it runs like this:
as §2

Assay [24] deals with Trypanosoma brucei. Description: Compound is evaluated for trypanocidal activity against Trypanosoma brucei, by exposing the parasites directly to compound prior to injection to mice at 10 E-6 M concentration (pre) in dark conditions. In short, it runs like this:
as §3

Assay [25] deals with Trypanosoma brucei. Nature of the assay: Compound is evaluated for trypanocidal activity against Trypanosoma brucei, by exposing the parasites directly to compound prior to injection to mice at 10 E-6 M concentration (pre) in presence of light. In outline:
as §4

The subject of assay [26] is Trypanosoma brucei. Description: Compound is evaluated for trypanocidal activity against Trypanosoma brucei, by exposing the parasites directly to compound prior to injection to mice at 10 E-7 M concentration in dark conditions. In outline: as §1
Assay [27] concerns Trypanosoma brucei. Nature of the assay: Compound is evaluated for trypanocidal activity against Trypanosoma brucei, by exposing the parasites directly to compound prior to injection to mice at 10 E-7 M concentration in presence of light. In short, it runs like this:
as §2

Take `[N-]=[N+]=Nc1ccc2cc3ccc(N)cc3nc2c1`: in the assay with Trypanosoma brucei [1], the “Mean survival time of infected mice (days)” value (“Mean survival time” below) turned out to be 8.3. For the same compound, the Activity amounted to 30 with Trypanosoma brucei [2]; 5.2 in the assay with Trypanosoma brucei [3]; 5.2 in the assay on Trypanosoma brucei [4]; 5.5 with Trypanosoma brucei [5]; 12.7 in the assay on Trypanosoma brucei [6]; 4.6 with Trypanosoma brucei [8]. Moreover, the Activity came out at 11.2 in the assay with Trypanosoma brucei [9], 5.7 in the assay with Trypanosoma brucei [10] and 5.9 in the assay with Trypanosoma brucei [11]. Besides, the “Mean survival of mice (days)” value in the assay with Trypanosoma brucei [7] is given as 5.4.

In the case of `N=C(N)c1ccc(/N=N/Nc2ccc(C(=N)N)cc2)cc1` [DIMINAZENE], the Activity turned out to be 19.2 in the assay on Trypanosoma brucei [5], 10.8 in the assay on Trypanosoma brucei [8] and 5 in the assay with Trypanosoma brucei [12].

With `C[n+]1c2ccccc2cc2ccc(N=[N+]=[N-])cc21.[Cl-]`, the “Mean survival time” value in the assay on Trypanosoma brucei [1] is reported as 30. The Activity with Trypanosoma brucei [2] is 30; in the assay with Trypanosoma brucei [3] it was 4.4; in the assay with Trypanosoma brucei [4] it was 5.8; in the assay with Trypanosoma brucei [5] it was 6.6; in the assay on Trypanosoma brucei [6], 30; in the assay on Trypanosoma brucei [13], 4.7. For the same compound, the results for the Activity in the assay on Trypanosoma brucei [8] and in the assay with Trypanosoma brucei [9] were 5.4 and 8.6, respectively. Further, the “Mean survival of mice (days)” value in the assay on Trypanosoma brucei [7] worked out at 5.

`Nc1cccc2nc3ccccc3c(N)c12`: the Activity worked out at 5.4 with Trypanosoma brucei [14]; 4.6 in the assay on Trypanosoma brucei [15]; 30 in the assay on Trypanosoma brucei [16]; 30 in the assay on Trypanosoma brucei [17]; 4.6 in the assay on Trypanosoma brucei [18]; 5.6 in the assay with Trypanosoma brucei [19].

For the compound `Nc1ccc2cc3ccccc3nc2c1`, the Activity in the assay on Trypanosoma brucei [14] is 4.9; with Trypanosoma brucei [15] it was 5.7; in the assay on Trypanosoma brucei [16], 6.9; with Trypanosoma brucei [17] it was 30; in the assay with Trypanosoma brucei [20], 6.7; in the assay with Trypanosoma brucei [21] it was 30. Also, the Activity in the assay on Trypanosoma brucei [18] is listed as 6.6; with Trypanosoma brucei [19], 30.

Turning to `C[n+]1c2ccccc2cc2ccc(N)cc21.[Cl-]`, in the assay on Trypanosoma brucei [1], the “Mean survival time” value stood at 30. Further, the Activity turned out to be 14.2 in the assay on Trypanosoma brucei [5]; 30 in the assay on Trypanosoma brucei [22]; 6.9 in the assay on Trypanosoma brucei [8]; 30 in the assay on Trypanosoma brucei [9]; 4.6 in the assay on Trypanosoma brucei [10]; 12.4 in the assay on Trypanosoma brucei [11]. The “Mean survival of mice (days)” value in the assay on Trypanosoma brucei [7] is on record as 15.5.

On to `C[n+]1c2cc(N)ccc2cc2ccc(N)cc21.[Cl-]` [EUFLAVINE], for which the “Mean survival time” value with Trypanosoma brucei [1] came out at 30. Besides, the Activity in the assay with Trypanosoma brucei [5] is 30; with Trypanosoma brucei [6] it was 30; in the assay with Trypanosoma brucei [13] it was 7.8; in the assay on Trypanosoma brucei [8], 6.9; in the assay with Trypanosoma brucei [9], 30; in the assay with Trypanosoma brucei [10], 6.3. Moreover, the Activity in the assay on Trypanosoma brucei [11] is reported as 17.8. In addition, the “Mean survival of mice (days)” value in the assay on Trypanosoma brucei [7] stood at 30.

For the compound `Nc1ccc2cc3ccc(N)cc3nc2c1` [PROFLAVINE], the Activity is recorded as 30 in the assay with Trypanosoma brucei [23]; 7.2 with Trypanosoma brucei [24]; 20.6 in the assay on Trypanosoma brucei [25]; 5.5 with Trypanosoma brucei [14]; 30 in the assay with Trypanosoma brucei [15]; 6.3 in the assay on Trypanosoma brucei [26]. The Activity in the assay on Trypanosoma brucei [27] was 8.1; with Trypanosoma brucei [16], 30; with Trypanosoma brucei [17], 30; in the assay with Trypanosoma brucei [18], 12.

`C[n+]1c2cc(N)ccc2cc2ccc(N=[N+]=[N-])cc21.[Cl-]`: the “Mean survival time” value in the assay on Trypanosoma brucei [1] was 30. Moreover, the Activity is reported as 30 in the assay with Trypanosoma brucei [2]; 18.2 in the assay with Trypanosoma brucei [5]; 30 with Trypanosoma brucei [6]; 6.3 in the assay with Trypanosoma brucei [13]; 6.9 in the assay with Trypanosoma brucei [8]; 30 in the assay on Trypanosoma brucei [9]. For the same compound, the Activity with Trypanosoma brucei [10] is given as 6.4; in the assay on Trypanosoma brucei [11] it was 30. The “Mean survival of mice (days)” value with Trypanosoma brucei [7] worked out at 5.5.
